Source: ChEMBL document CHEMBL1157100, “The alkyl-connected 2-amino-6-vinylpurine (AVP) crosslinking agent for improved selectivity to the cytosine base in RNA” (Bioorg Med Chem, 2010)
Calls of active or inactive are those of the source. The rule behind the calls is not given here.

Legend:
Type in all cases: nucleic-acid assay
Nucleic Acid [1] = assay: Binding affinity to r-(CGCUGGGCGUUAAUCAAAGAGGCGAAC)-RNA assessed as melting temperature at 1.5 uM by UV-visible spectrophotometry
Method in brief: (§1)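 Each strand at 1.5 µM: ODN plus complementary 27-mer RNA in 100 mM NaCl, 50 mM MES pH 5. Samples were heated at 85 °C for 10 min and cooled slowly. Melting curves were recorded at 260 nm while warming 20 to 80 °C at 1.0 °C/min to obtain Tm.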

Nucleic Acid [2] = assay: Binding affinity to FAM-tagged r-(CAAGCGGAGAAAYUAAUUGCGGGUCGC)-RNA assessed as crosslinking at 10 uM by alkylation method
Method in brief: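 Reactive ODN at 10 µM with 1 µM FAM-labeled target DNA or RNA in 100 mM NaCl, 50 mM MES pH 5 plus RNase OUT, mixed at 0 °C and then incubated at 37 °C. Reactions were stopped at set times with formamide/EDTA/bromophenol blue buffer. Products were resolved on 15% denaturing polyacrylamide gel with 7 M urea, and FAM band intensities were quantified to give crosslinking yield.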

Nucleic Acid [3] = assay: Binding affinity to r-(ACGUGAAUUGUUCAACAGUAUGGGCAU)-RNA assessed as melting temperature at 1.5 uM by UV-visible spectrophotometry; method in brief: as §1

Tm (Nucleic Acid [1]) [°C]	Activity (Nucleic Acid [2])	Tm (Nucleic Acid [3]) [°C]	Compound
49.4	Active	–	CSCCc1nc(N)nc2c1ncn2[C@H]1C[C@H](OP(=O)(O)OC[C@H]2O[C@@H](n3cnc4c(N)ncnc43)[C@H](O)[C@@H]2OP(=O)(O)OC[C@H]2O[C@@H](n3cc(C)c(=O)[nH]c3=O)C[C@@H]2OP(=O)(O)OC[C@H]2O[C@@H](n3cc(C)c(=O)[nH]c3=O)C[C@@H]2OP(=O)(O)OC[C@H]2O[C@@H](n3cnc4c(N)ncnc43)[C@H](O)[C@@H]2OP(=O)(O)OC[C@H]2O[C@@H](n3cnc4c(N)ncnc43)[C@H](O)[C@@H]2OP(=O)(O)OC[C@H]2O[C@@H](n3ccc(N)nc3=O)[C@H](O)[C@@H]2OP(=O)(O)OC[C@H]2O[C@@H](n3cnc4c(=O)[nH]c(N)nc43)[C@H](O)[C@@H]2OP(=O)(O)OC[C@H]2O[C@@H](n3ccc(N)nc3=O)[C@H](O)[C@@H]2OP(=O)(O)OC[C@H]2O[C@@H](n3ccc(N)nc3=O)[C@H](O)[C@@H]2OP(=O)(O)O)[C@@H](COP(=O)(O)O[C@H]2C[C@H](n3cc(C)c(=O)[nH]c3=O)O[C@@H]2COP(=O)(O)O[C@H]2C[C@H](n3cc(C)c(=O)[nH]c3=O)O[C@@H]2COP(=O)(O)O[C@H]2C[C@H](n3cc(C)c(=O)[nH]c3=O)O[C@@H]2COP(=O)(O)O[C@H]2[C@@H](O)[C@H](n3ccc(N)nc3=O)O[C@@H]2COP(=O)(O)O[C@H]2C[C@H](n3cc(C)c(=O)[nH]c3=O)O[C@@H]2COP(=O)(O)O[C@H]2[C@@H](O)[C@H](n3ccc(N)nc3=O)O[C@@H]2COP(=O)(O)O[C@H]2[C@@H](O)[C@H](n3ccc(N)nc3=O)O[C@@H]2COP(=O)(O)O[C@H]2[C@@H](O)[C@H](n3cnc4c(=O)[nH]c(N)nc43)O[C@@H]2COP(=O)(O)O[C@H]2[C@@H](O)[C@H](n3ccc(N)nc3=O)O[C@@H]2COP(=O)(O)O[C@H]2C[C@H](n3cc(C)c(=O)[nH]c3=O)O[C@@H]2COP(=O)(O)O[C@H]2C[C@H](n3cc(C)c(=O)[nH]c3=O)O[C@@H]2CO)O1
–	–	64.1	Cc1cn([C@H]2C[C@H](OP(CCC#N)N(C(C)C)C(C)C)[C@@H](COP(=O)(O)O[C@H]3[C@@H](O)[C@H](n4cnc5c(N)ncnc54)O[C@@H]3COP(=O)(O)O[C@H]3[C@@H](O)[C@H](n4cnc5c(N)ncnc54)O[C@@H]3COP(=O)(O)O[C@H]3[C@@H](O)[C@H](n4ccc(N)nc4=O)O[C@@H]3COP(=O)(O)O[C@H]3[C@@H](O)[C@H](n4cnc5c(=O)[nH]c(N)nc54)O[C@@H]3COP(=O)(O)O[C@H]3[C@@H](O)[C@H](n4cnc5c(N)ncnc54)O[C@@H]3COP(=O)(O)O[C@H]3[C@@H](O)[C@H](n4cnc5c(=O)[nH]c(N)nc54)O[C@@H]3COP(=O)(O)O[C@H]3C[C@H](n4cc(C)c(=O)[nH]c4=O)O[C@@H]3COP(=O)(O)O[C@H]3C[C@H](n4cc(C)c(=O)[nH]c4=O)O[C@@H]3COP(=O)(O)O[C@H]3[C@@H](O)[C@H](n4cnc5c(=O)[nH]c(N)nc54)O[C@@H]3COP(=O)(O)O[C@H]3C[C@H](n4cc(C)c(=O)[nH]c4=O)O[C@@H]3COP(=O)(O)O[C@H]3[C@@H](O)[C@H](n4ccc(N)nc4=O)O[C@@H]3COP(=O)(O)O[C@H]3[C@@H](O)[C@H](n4cnc5c(N)ncnc54)O[C@@H]3COP(=O)(O)O[C@H]3C[C@H](n4cc(C)c(=O)[nH]c4=O)O[C@@H]3COP(=O)(O)O[C@H]3[C@@H](O)[C@H](n4cnc5c(N)ncnc54)O[C@@H]3COP(=O)(O)O[C@H]3[C@@H](O)[C@H](n4ccc(N)nc4=O)O[C@@H]3COP(=O)(O)O[C@H]3[C@@H](O)[C@H](n4ccc(N)nc4=O)O[C@@H]3COP(=O)(O)O[C@H]3[C@@H](O)[C@H](n4ccc(N)nc4=O)O[C@@H]3COP(=O)(O)O[C@H]3[C@@H](O)[C@H](n4cnc5c(=O)[nH]c(N)nc54)O[C@@H]3COP(=O)(O)O[C@H]3C[C@H](n4cc(C)c(=O)[nH]c4=O)O[C@@H]3COP(=O)(O)O[C@H]3[C@@H](O)[C@H](n4cnc5c(N)ncnc54)O[C@@H]3CO)O2)c(=O)[nH]c1=O (some centres undefined)
50.4	Active	–	CSCCc1nc(N)nc2c1ncn2CC[C@H]1C[C@H](OP(=O)(O)OC[C@H]2O[C@@H](n3cnc4c(N)ncnc43)[C@H](O)[C@@H]2OP(=O)(O)OC[C@H]2O[C@@H](n3cc(C)c(=O)[nH]c3=O)C[C@@H]2OP(=O)(O)OC[C@H]2O[C@@H](n3cc(C)c(=O)[nH]c3=O)C[C@@H]2OP(=O)(O)OC[C@H]2O[C@@H](n3cnc4c(N)ncnc43)[C@H](O)[C@@H]2OP(=O)(O)OC[C@H]2O[C@@H](n3cnc4c(N)ncnc43)[C@H](O)[C@@H]2OP(=O)(O)OC[C@H]2O[C@@H](n3ccc(N)nc3=O)[C@H](O)[C@@H]2OP(=O)(O)OC[C@H]2O[C@@H](n3cnc4c(=O)[nH]c(N)nc43)[C@H](O)[C@@H]2OP(=O)(O)OC[C@H]2O[C@@H](n3ccc(N)nc3=O)[C@H](O)[C@@H]2OP(=O)(O)OC[C@H]2O[C@@H](n3ccc(N)nc3=O)[C@H](O)[C@@H]2OP(=O)(O)O)[C@@H](COP(=O)(O)O[C@H]2C[C@H](n3cc(C)c(=O)[nH]c3=O)O[C@@H]2COP(=O)(O)O[C@H]2C[C@H](n3cc(C)c(=O)[nH]c3=O)O[C@@H]2COP(=O)(O)O[C@H]2C[C@H](n3cc(C)c(=O)[nH]c3=O)O[C@@H]2COP(=O)(O)O[C@H]2[C@@H](O)[C@H](n3ccc(N)nc3=O)O[C@@H]2COP(=O)(O)O[C@H]2C[C@H](n3cc(C)c(=O)[nH]c3=O)O[C@@H]2COP(=O)(O)O[C@H]2[C@@H](O)[C@H](n3ccc(N)nc3=O)O[C@@H]2COP(=O)(O)O[C@H]2[C@@H](O)[C@H](n3ccc(N)nc3=O)O[C@@H]2COP(=O)(O)O[C@H]2[C@@H](O)[C@H](n3cnc4c(=O)[nH]c(N)nc43)O[C@@H]2COP(=O)(O)O[C@H]2[C@@H](O)[C@H](n3ccc(N)nc3=O)O[C@@H]2COP(=O)(O)O[C@H]2C[C@H](n3cc(C)c(=O)[nH]c3=O)O[C@@H]2COP(=O)(O)O[C@H]2C[C@H](n3cc(C)c(=O)[nH]c3=O)O[C@@H]2CO)O1
–	inactive	53.3	CSCCc1nc(N)nc2c1ncn2[C@H]1C[C@H](OP(=O)(O)OC[C@H]2O[C@@H](n3cc(C)c(=O)[nH]c3=O)C[C@@H]2OP(=O)(O)OC[C@H]2O[C@@H](n3cc(C)c(=O)[nH]c3=O)C[C@@H]2OP(=O)(O)OC[C@H]2O[C@@H](n3cnc4c(=O)[nH]c(N)nc43)[C@H](O)[C@@H]2OP(=O)(O)OC[C@H]2O[C@@H](n3cnc4c(N)ncnc43)[C@H](O)[C@@H]2OP(=O)(O)OC[C@H]2O[C@@H](n3cnc4c(=O)[nH]c(N)nc43)[C@H](O)[C@@H]2OP(=O)(O)OC[C@H]2O[C@@H](n3ccc(N)nc3=O)[C@H](O)[C@@H]2OP(=O)(O)OC[C@H]2O[C@@H](n3cnc4c(N)ncnc43)[C@H](O)[C@@H]2OP(=O)(O)OC[C@H]2O[C@@H](n3cnc4c(N)ncnc43)[C@H](O)[C@@H]2OP(=O)(O)OC[C@H]2O[C@@H](n3cc(C)c(=O)[nH]c3=O)C[C@@H]2OP(CCC#N)N(C(C)C)C(C)C)[C@@H](COP(=O)(O)O[C@H]2C[C@H](n3cc(C)c(=O)[nH]c3=O)O[C@@H]2COP(=O)(O)O[C@H]2[C@@H](O)[C@H](n3ccc(N)nc3=O)O[C@@H]2COP(=O)(O)O[C@H]2[C@@H](O)[C@H](n3cnc4c(N)ncnc43)O[C@@H]2COP(=O)(O)O[C@H]2C[C@H](n3cc(C)c(=O)[nH]c3=O)O[C@@H]2COP(=O)(O)O[C@H]2[C@@H](O)[C@H](n3cnc4c(N)ncnc43)O[C@@H]2COP(=O)(O)O[C@H]2[C@@H](O)[C@H](n3ccc(N)nc3=O)O[C@@H]2COP(=O)(O)O[C@H]2[C@@H](O)[C@H](n3ccc(N)nc3=O)O[C@@H]2COP(=O)(O)O[C@H]2[C@@H](O)[C@H](n3ccc(N)nc3=O)O[C@@H]2COP(=O)(O)O[C@H]2[C@@H](O)[C@H](n3cnc4c(=O)[nH]c(N)nc43)O[C@@H]2COP(=O)(O)O[C@H]2C[C@H](n3cc(C)c(=O)[nH]c3=O)O[C@@H]2COP(=O)(O)O[C@H]2[C@@H](O)[C@H](n3cnc4c(N)ncnc43)O[C@@H]2CO)O1 (some centres undefined)
–	inactive	49.7	CSCCc1nc(N)nc2c1ncn2CC[C@H]1C[C@H](OP(=O)(O)OC[C@H]2O[C@@H](n3cc(C)c(=O)[nH]c3=O)C[C@@H]2OP(=O)(O)OC[C@H]2O[C@@H](n3cc(C)c(=O)[nH]c3=O)C[C@@H]2OP(=O)(O)OC[C@H]2O[C@@H](n3cnc4c(=O)[nH]c(N)nc43)[C@H](O)[C@@H]2OP(=O)(O)OC[C@H]2O[C@@H](n3cnc4c(N)ncnc43)[C@H](O)[C@@H]2OP(=O)(O)OC[C@H]2O[C@@H](n3cnc4c(=O)[nH]c(N)nc43)[C@H](O)[C@@H]2OP(=O)(O)OC[C@H]2O[C@@H](n3ccc(N)nc3=O)[C@H](O)[C@@H]2OP(=O)(O)OC[C@H]2O[C@@H](n3cnc4c(N)ncnc43)[C@H](O)[C@@H]2OP(=O)(O)OC[C@H]2O[C@@H](n3cnc4c(N)ncnc43)[C@H](O)[C@@H]2OP(=O)(O)OC[C@H]2O[C@@H](n3cc(C)c(=O)[nH]c3=O)C[C@@H]2OP(CCC#N)N(C(C)C)C(C)C)[C@@H](COP(=O)(O)O[C@H]2C[C@H](n3cc(C)c(=O)[nH]c3=O)O[C@@H]2COP(=O)(O)O[C@H]2[C@@H](O)[C@H](n3ccc(N)nc3=O)O[C@@H]2COP(=O)(O)O[C@H]2[C@@H](O)[C@H](n3cnc4c(N)ncnc43)O[C@@H]2COP(=O)(O)O[C@H]2C[C@H](n3cc(C)c(=O)[nH]c3=O)O[C@@H]2COP(=O)(O)O[C@H]2[C@@H](O)[C@H](n3cnc4c(N)ncnc43)O[C@@H]2COP(=O)(O)O[C@H]2[C@@H](O)[C@H](n3ccc(N)nc3=O)O[C@@H]2COP(=O)(O)O[C@H]2[C@@H](O)[C@H](n3ccc(N)nc3=O)O[C@@H]2COP(=O)(O)O[C@H]2[C@@H](O)[C@H](n3ccc(N)nc3=O)O[C@@H]2COP(=O)(O)O[C@H]2[C@@H](O)[C@H](n3cnc4c(=O)[nH]c(N)nc43)O[C@@H]2COP(=O)(O)O[C@H]2C[C@H](n3cc(C)c(=O)[nH]c3=O)O[C@@H]2COP(=O)(O)O[C@H]2[C@@H](O)[C@H](n3cnc4c(N)ncnc43)O[C@@H]2CO)O1 (some centres undefined)
